Screening data: PubChem BioAssay, several laboratories
MBD2 DNA inh: blocks human MBD2 binding to methylated DNA; 0.31% of 370,000 active; inhibition, % at 4.4 µM; TR-FRET, MBD2 binding to methylated oligonucleotide; in the data active = inhibition above about 13%
ABHD5-PLIN5 inh: blocks binding of human ABHD5 to perilipin-5; AID 602281; inhibition, % at 4 µM; 0.78% of 360,000 active; Split G. princeps luciferase complementation, luminescence, 4 h; Q00G26+Q8WTS1;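 active = inhibition above the mean inhibition across every tested compound plus 3 SD, cut at about 22% in these data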
Arrestin-AP2 inh: blocks beta-arrestin peptide binding to AP2 adaptin | FITC-arrestin peptide / GST-AP2 beads, flow cytometry; AP2 beta2 appendage carries R879A mutation | inhibition, % at 10 µM | 0.31% of 340,000 active;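 active = inhibition above a set limit, near 3 SD of compounds lacking own fluorescence, cut at about 54% in these data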
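Material – GST-tagged AP2 beta2-adaptin appendage (R879A) on 4 µm glutathione beads · Probe or stimulus – fluorescein-tagged arrestin peptide at 50 nM final · Timing – 12 min plus 1 h, RT · Detection – bead flow cytometry, FITC channel · Read-out basis – inhibition as reduced fluorescein signal on beads, percent · Medium – PBS plus Tween 20 (0.05%) and BSA (0.1%)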
UHRF1 binding: human UHRF1 methylated DNA binding inhibitors; UHRF1 binding to methylated oligo, TR-FRET; inhibition, % at 4.4 µM; 0.75% of 370,000 active; AID 687016; in the data active = inhibition above about 21%;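 note: UHRF1 SRA domain binding a hemimethylated CpG hairpin DNA probe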
Rin1 Abl inh: blocks binding of human Rin1 to Abl; P00519+Q13671; TR-FRET Rin1/Abl binding, biochemical; inhibition, % at 7.35 µM; 0.4% of 360,000 active; AID 588664; in the data active = inhibition above about 5%, passing the limit was not always enough
B2AR ag: activates human beta-2 adrenergic receptor causing internalization | response, % (test concentration not listed) | Am2.2-beta2AR cells, FAP receptor internalization, flow cytometry | AID 504454 | 0.43% of 340,000 active;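 active = response above a set limit, near 3 SD of response in nonfluorescent compounds, cut at about 42% in these data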
Target sequence (P07550 whole entry, looked up): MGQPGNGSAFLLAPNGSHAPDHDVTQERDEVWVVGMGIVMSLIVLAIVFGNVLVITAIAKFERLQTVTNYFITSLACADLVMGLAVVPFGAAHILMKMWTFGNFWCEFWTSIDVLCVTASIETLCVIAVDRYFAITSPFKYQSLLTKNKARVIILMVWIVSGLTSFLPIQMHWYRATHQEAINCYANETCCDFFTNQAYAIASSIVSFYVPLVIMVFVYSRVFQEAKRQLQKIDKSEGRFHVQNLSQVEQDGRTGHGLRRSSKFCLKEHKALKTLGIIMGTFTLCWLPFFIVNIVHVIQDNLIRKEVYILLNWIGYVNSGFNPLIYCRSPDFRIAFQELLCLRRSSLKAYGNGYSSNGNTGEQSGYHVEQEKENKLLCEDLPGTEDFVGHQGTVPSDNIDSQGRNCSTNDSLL
Numbers stand for hits; – = inactive; · = not tested or not shown; ! = not active in a repeat. In the library only some 2.5% were active in any assay of this set; here they are far more common.

SMILES	MBD2 DNA inh	ABHD5-PLIN5 inh	Arrestin-AP2 inh	UHRF1 binding	Rin1 Abl inh	B2AR ag
CCCC(=O)OC12CCCN(C1)/C(=C/c1cccc(Cl)c1)C2 (centres undefined)	–	·	·	–	·	·
CS(=O)(=O)c1sc2nc(-c3cccs3)cc(-c3ccccc3)c2c1N	–	–	–	–	–	43
CCOC(=O)c1c(C)n(O)c2ccc(Cl)cc2c1=O	–	–	–	25	–	–
COc1ccccc1-c1ocnc1C(=O)Nc1ccc(N2CCOCC2)cc1N1CCOCC1	–	–	–	73.8	–	–
COC(=O)[C@@H]1CCCN1Cc1nc(Cc2ccc(OC)c(OC)c2)no1	–	–	–	33.0	–	–
COc1cc2nc(N(CCCN(C)C)C(=O)c3ccc(S(=O)(=O)N4CCc5ccccc54)cc3)sc2cc1OC	–	–	–	–	–	–
CC1CCCC(NC(=O)COC(=O)Cc2c[nH]c3ccccc23)C1C (centres undefined)	–	–	–	–	–	–
COc1ccc(CCNCC2C(Oc3ccc(Cl)cc3)C(=O)N2c2ccccc2C)cc1OC (centres undefined)	–	–	–	23	–	–
CC1CCN(S(=O)(=O)c2ccc(C(=O)N3CCCC3C(=O)O)cc2)CC1 (centres undefined)	–	–	–	57	–	–
O=[N+]([O-])c1cccc(SSc2cccc([N+](=O)[O-])c2)c1	–	36	–	–	–	–
CN1CCN(C2CN(Cc3cn(Cc4ccc(C(F)(F)F)cc4)nn3)S(=O)(=O)C2)CC1 (centres undefined)	–	–	·	25	·	·
CCN1CCCCC(NC(=O)c2ccccc2)C1=O (centres undefined)	–	·	·	–	·	·
COc1ccc(C(C)=O)c2c(O)cccc12	–	–	–	–	–	–
CN(C)c1oc(-c2ccc(Cl)cc2)nc1S(=O)(=O)c1ccccc1	–	–	–	25.4	–	–
CCOc1cc(/C=N/N=C(N)N)ccc1OCc1ccc(Cl)cc1	–	–	–	–	–	45.8
CCNC(=O)/C=C1\NC(C)(C)Cc2c1ccc1ccccc21	–	–	–	22	–	–
COc1cccc(CNC(=O)CCCN2C(=O)COc3ccc(C)cc32)c1OC	–	·	·	–	·	·
Cn1c(=O)cc(OCC(=O)N2CCN(c3ccccc3Cl)CC2)c2ccccc21	–	·	·	–	·	·
C#CCOCCOCCOCCNc1nc(N2CCOCC2)nc(N2CCN(C(=O)CCCCCCCCCCNC(=O)[C@@H]([C@H](C)CC)n3cc(CCCCCN)nn3)CC2)n1	–	27	–	22	–	–
CCOC(=O)N1CCN(C(=O)C[C@H]2C[C@@]3(C(=O)OC)C(=C[C@H](C4CCCC4)O[C@@H]3C)N(CCC3=CCCCC3)C2=O)CC1	–	·	·	–	·	·
COC(=O)[C@]12C[C@H](CC(=O)NCCCN3CCCC3=O)C(=O)N(Cc3ccco3)C1=C[C@H](C1CCCC1)O[C@@H]2C	–	·	·	–	·	·
c1ccc(Nc2nc(-c3ccccn3)cs2)cc1	–	–	–	–	–	–
O=C(OCc1ccccc1)N1CCC2CC1c1ccc(N3CCN(Cc4ccccc4)CC3)cc12 (centres undefined)	–	·	·	–	·	·
CCCn1c(N)c(N(CCOC)C(=O)c2ccc(N(C)S(=O)(=O)c3ccc(C)cc3)cc2)c(=O)[nH]c1=O	–	–	–	96.3	–	–
CC1CCC2(CC1)CCN(CCCOC(=O)NCc1ccc(Cl)cc1)C2=O (centres undefined)	–	·	·	–	·	·
SMILES	MBD2 DNA inh	ABHD5-PLIN5 inh	Arrestin-AP2 inh	UHRF1 binding	Rin1 Abl inh	B2AR ag
Cc1cc(NC(=O)c2cc(-c3ccccc3C)nc3ccccc23)no1	–	–	–	–	–	–
Cc1cc(NC(=O)CCS(=O)(=O)c2nc(-c3ccccc3)cc(C(F)(F)F)n2)no1	–	42	–	–	–	–
COc1cccc2cc(-c3nnc(-c4ccccc4)o3)c(=O)oc12	–	–	–	21	–	–
Cc1ccc(Cn2cc(CN3[C@@H](CC(C)C)COc4cccc(F)c4S3(=O)=O)nn2)cc1	–	·	·	–	·	·
CC1CCCC(C)N1C(=O)c1cc2ncc(CCCl)cn2n1 (centres undefined)	–	–	–	50.8	–	–
CCCCCc1ccc(NC(=O)OCCCN2CCC3(CCC(c4ccccc4)CC3)C2=O)cc1 (centres undefined)	–	·	·	–	·	·
CCCCNc1c(-c2cccc(-c3ccc(OC)cc3)c2)nc2cc(C)ccn12	–	–	–	–	–	–
CC[C@@]1(C(=O)OC)N[C@H](CN(C)C(=O)Nc2ccc(OC)cc2)[C@@H]2C(=O)N(C)C(=O)[C@@H]21	–	–	–	22	–	–
CCCN(C(=O)c1cccc(-n2cccc2)c1)c1c(N)n(Cc2ccccc2)c(=O)[nH]c1=O	–	–	–	25.7	–	–
CCCCc1c(-c2ccccc2OC)ncn1CCc1cccc(F)c1	–	–	·	55.8	·	·
CCOC(=O)c1c(C)[nH]c(C)c1C(=O)CSc1nc2ccccc2c(=O)n1-c1ccccc1C	–	–	–	21	–	–
O=C(CNC(=O)N1CC(=O)Nc2ccccc21)Nc1ccccc1	–	–	–	–	–	–
CCCCN(C)CCCNC(=O)Cn1cc2c(n1)-c1c(oc(C(=O)N3CCCC3)c1C)CC2	–	–	·	53	–	·
CN(CCc1ccccc1)C(=O)c1ccc(NC(=O)Cc2ccc(NC(=O)C3CCCN(C(=O)CCc4ccccc4)C3)cc2)cc1 (centres undefined)	–	–	–	37	–	–
O=C1CCCN1CC1CCCN(Cc2nc(COc3ccccc3)no2)C1 (centres undefined)	–	–	–	23	–	–
CCn1cc(C2C(C(=O)Nc3cc(C)ccn3)=C(C)NC3=C2C(=O)CC(C)(C)C3)c(C)n1 (centres undefined)	–	–	–	26	–	–
Nn1c(SCC(=O)NC2CCCCC2)nnc1-c1cc(-c2ccc(F)cc2)n[nH]1	–	·	·	–	·	·
CCCCCCNC(=O)C1CSCCS(=O)(=O)N1Cc1ccc(OC)cc1 (centres undefined)	–	·	·	–	·	·
CC(C)NC(=O)C1(C)CN(S(C)(=O)=O)CC(=O)N1CCOc1ccccc1 (centres undefined)	–	–	·	40	·	·
COc1ccc(CN2C[C@]3(C=C(C)Cn4c(=O)n(-c5ccccc5)c(=O)n43)N=C2NC(=O)c2ccccc2)c(OC)c1	–	·	·	–	·	·
Cc1cc(C)c(C)c(OCCn2ccnc2)c1	–	–	–	–	–	–
Cc1ccc(S(=O)(=O)N2CCN(C(C)C(=O)N3CCCc4ccccc43)CC2)cc1 (centres undefined)	–	–	–	26.8	–	–
CCCCCCN1CCN(C2CN(Cc3cn(Cc4cc(C)cc(C)c4)nn3)S(=O)(=O)C2)CC1 (centres undefined)	–	–	·	23	·	·
CCNC(=O)/C(C#N)=C/c1c(N(Cc2ccccc2)Cc2ccccc2)nc2ccccn2c1=O	–	–	–	–	–	–
CCOc1ccc(N=C2NC(=O)/C(=C/C(=O)OC)S2)cc1	–	23	–	–	–	–
COc1ccc(C)cc1NC(=O)C(Sc1nncn1C)c1ccccc1 (centres undefined)	–	–	–	24.2	–	–
CCn1nc(NS(=O)(=O)c2ccccc2)c2cc3ccc(C)cc3nc21	–	–	–	–	–	–
O=C(CCN1C(=O)/C(=C/c2ccco2)SC1=S)Nc1ccc(C(=O)O)c(O)c1	20.7	–	–	62.5	–	–
